From PubChem
A selection: hits, their analogues and other compounds. The true share with any hit is near 1.5%.
CSN deneddyl inh = inhibitors of CSN-mediated cullin deneddylation, primary screen, biochemical, fluorescence polarization, uHTS; inhibition, % at 12.5 µM; AID 651999, 2013; 360,000 compounds, 0.38% hits; Purified CSN, SCF-Nedd8-OG deneddylation;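 active = pattern-corrected inhibition above about 35%, with an unprinted fluorescence ratio check between 0.5 and 1.5, limit read from the data, passing the limit was not always enough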;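 also: 0% = enzyme with substrate and 100% = substrate without enzyme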
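Material: human Csn5 produced in HEK293T cells; Input: enzyme 0.24 nM; Reagent: SCFSkp2-Nedd8OG substrate at 10 nM final; Dosing: 12.5 µM compound; Incubation: 90 min reaction at room temperature; Detection: fluorescence polarization of the substrate; Evaluation: % inhibition of substrate cleavage by Csn5; Control set: substrate-only high control, full reaction low control.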
Rpn11 block = Rpn11 (PSMD14) deubiquitinase inhibitors, primary screen, biochemical, fluorescence polarization, uHTS. 360,000 compounds, 0.59% hits. AID 588493, 2011. human 26S proteasome, Ub4-pepOG fluorescence polarization; 20S core pre-blocked with epoxomicin. calls only at 20 µM;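 active = inhibition at 20 µM, scaled to each plate's controls, above about 33%, limit read from the data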
TPT1 inh = Candida albicans TPT1 enzyme inhibitors, primary screen, biochemical, fluorescence polarization; tRNA 2'-phosphotransferase TPT1 (Candida albicans SC5314); recombinant caTPT1, FP RNA substrate dephosphorylation; inhibition, % at 5 µM; 300,000 compounds, 0.81% hits;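 active = inhibition above the mean of all tested compounds plus 3 SD, set per screening campaign, cut at about 24% in these data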;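 also: plate controls were DMSO alone for no effect and ferristatin control at 100 nM for full effect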
HNF4A DNA FP = change in binding of human HNF4A to DNA, primary screen, biochemical, fluorescence polarization, FITC-DNA; activity change, % at 10 µM; Hepatocyte nuclear factor 4-alpha (Homo sapiens), P41235; 360,000 compounds, 0.3% hits; 1 h; in the data active = activity change above about 30%, passing the limit was not always enough
Target sequence (P41235 whole entry, looked up): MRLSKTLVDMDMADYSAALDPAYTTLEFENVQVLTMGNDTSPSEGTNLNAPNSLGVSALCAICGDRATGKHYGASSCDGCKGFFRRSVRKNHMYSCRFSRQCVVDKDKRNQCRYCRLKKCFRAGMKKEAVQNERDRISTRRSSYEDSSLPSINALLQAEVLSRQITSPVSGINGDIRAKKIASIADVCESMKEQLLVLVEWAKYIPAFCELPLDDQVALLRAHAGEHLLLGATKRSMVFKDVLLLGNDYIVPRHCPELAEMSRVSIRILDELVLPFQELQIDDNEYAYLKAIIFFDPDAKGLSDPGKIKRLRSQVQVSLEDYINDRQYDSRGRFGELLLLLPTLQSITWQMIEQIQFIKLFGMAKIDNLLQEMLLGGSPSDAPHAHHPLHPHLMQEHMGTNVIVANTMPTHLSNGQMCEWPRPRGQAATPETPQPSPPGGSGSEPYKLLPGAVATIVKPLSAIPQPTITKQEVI
TPT1 inh confirm = Candida albicans TPT1 inhibitors, confirmation, biochemical, fluorescence polarization, triplicate. recombinant caTPT1, RNase T1 coupled. inhibition, % at 5 µM. 2,400 compounds, 74% hits. shares compounds with TPT1 inh;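 active = inhibition above the primary screen limit, the mean inhibition of all tested compounds plus 3 SD, cut at about 25% in these data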
RNase T1 inh = RNase T1 inhibitors, counter-screen for TPT1 inhibitor project, biochemical, fluorescence polarization; RNase T1 cleavage, 1536-well; inhibition, % at 5 µM; AID 2153, 2009; 2,400 compounds, 83% hits; shares compounds with TPT1 inh;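 active = inhibition above the solvent-only control well mean plus 3 SD, limit set per screening run, cut at about 23% in these data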;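 also: plate controls were DMSO wells with enzyme for no effect and wells without RNase T1 for full effect; inhibitors block cleavage so intact labeled substrate keeps polarization high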
Target sequence (P00651 whole entry, looked up): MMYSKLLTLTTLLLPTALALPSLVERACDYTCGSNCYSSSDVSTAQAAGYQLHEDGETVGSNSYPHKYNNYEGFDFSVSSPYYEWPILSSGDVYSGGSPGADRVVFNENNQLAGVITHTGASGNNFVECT
The depositor's hits bear a star; i = inactive; · = no result shown; + = active, no number.

SMILES	CSN deneddyl inh	Rpn11 block	TPT1 inh	HNF4A DNA FP	TPT1 inh confirm	RNase T1 inh
COc1cc2c(cc1OC)CN(c1nc(-c3cccnc3)nc3ccccc13)CC2	37*	i	3	5	·	·
Oc1[nH]c2ccccc2c1/C=N/c1nccs1	15	i	36*	18	35*	45*
CC(=O)c1cccc(S(=O)(=O)N2CCn3cccc3C2C)c1 (centres undefined)	-7	i	·	2	·	·
CSCc1nc2sc(C(=O)Nc3nc(C)cs3)c(C)c2c(=O)[nH]1	7	·	33*	25	39*	51*
Cc1ccc(N=C2NC(=O)/C(=C/c3cn(C)c4ccccc34)S2)cc1C	54	·	117*	65*	121*	125*
COc1cc(/C=C(\C#N)c2nc3ccccc3[nH]2)cc(OC)c1O	157	·	137*	104	133*	124*
CCCCCN1C(=O)/C(=C/c2c(N3CCc4ccccc4C3)nc3ccccn3c2=O)SC1=S	64	·	82*	98	·	·
O/N=C/c1cccc[n+]1CCCCCC[n+]1ccccc1/C=N/O	-3	i	·	4	·	·
CCN(Cc1ccccc1)c1ccc(/C=C(\C#N)c2ccccn2)cc1	11	i	67*	25	46*	50*
CC1CCCc2sc3ncn(N)c(=N)c3c21 (centres undefined)	4	i	61*	2	16	22*
O=C(NCc1cccnc1)c1cc(C2CCCCN2C(=O)c2cccs2)on1 (centres undefined)	-6	i	·	1	·	·
O=C1C=C(c2cccc(Br)c2)C[C@@H](c2ccc(Cl)cc2)C1	-3	i	·	-2	·	·
CCOc1ccccc1C(=O)n1nc2nc(C)cc(C)c2c1N	-2	i	44*	-1	3	7
C=CCn1c(/N=C/c2ccc(N(C)C)cc2)nc2ccccc21	26	·	27*	59*	110*	117*
COc1ccc(C2CC(c3ccccc3O)=NN2c2ccccc2)cc1 (centres undefined)	2	i	-3	-2	·	·
N#C/C(=C\c1ccc(Sc2nc3ccccc3[nH]2)o1)c1ccccc1	1	i	3	8	·	·
Cc1nn(Cc2ccccc2Cl)c(C)c1C(=O)N(C)CC(=O)Nc1cccc(F)c1	-2	i	·	-3	·	·
Cc1c(C#N)c(O)[nH]c(=O)c1N=Nc1ccc(S(N)(=O)=O)cc1	0	i	25*	7	14	26*
CC1=Nc2ccccc2/C1=C\c1nc(-c2ccc(F)cc2)oc1O	3	i	93*	14	96*	102*
N#C/C(=C/c1ccc(N2CCCCCC2)o1)c1ccc(F)cc1	5	·	158*	84	182*	168*
CCOc1cc(/C=C2\C(=O)N(c3nc(-c4ccc(Br)cc4)cs3)N=C2c2ccccc2)ccc1O	4	i	41*	-12	100*	104*
CN1OC[C@@H]2C(=O)N3CCc4c([nH]c5ccccc45)[C@@H]3C[C@@H]21	21	i	·	-2	·	·
CCC(=O)N1CCC1(C)C(=O)Nc1ccc2nc(C)ccc2c1 (centres undefined)	-1	i	·	2	·	·
CC1C/C(=C\c2ccccc2[N+](=O)[O-])c2nc3ccccc3c(C(=O)O)c2C1 (centres undefined)	4	i	-3	-5	·	·
CC(C)(C)c1ccc(S(=O)(=O)NCc2ccc(C(=O)N3CCCC3)cc2)cc1	1	i	-5	0	·	·
SMILES	CSN deneddyl inh	Rpn11 block	TPT1 inh	HNF4A DNA FP	TPT1 inh confirm	RNase T1 inh
Cc1sc2nc(CSc3nc4ccccc4s3)[nH]c(=O)c2c1C	·	·	42*	·	52*	64*
O=C(CNc1ccc(Cl)c(C(F)(F)F)c1)N1CCN(S(=O)(=O)c2ccccc2)CC1	-4	i	·	8	·	·
Cn1c(SCC(=O)c2ccccc2)nnc1-c1ccncc1	0	i	1	-3	·	·
O=C(N/N=C\c1c(O)ccc2ccccc12)c1ccc(O)cc1	7	i	9	1	·	·
CN(C)c1ccc(/C=C(/NC(=O)c2ccccc2)C(=O)NCCCn2ccnc2)cc1	72*	·	134*	14	155*	157*
N#C/C(=C\c1cc([N+](=O)[O-])c(N2CCOCC2)cc1N1CCOCC1)c1nc2ccccc2[nH]1	0	i	-5	-5	·	·
COc1ccc(/C=C/C(=O)c2ccc(OC)cc2OC)c(OC)c1	-1	i	-1	1	·	·
CCOc1ccc(Br)cc1S(=O)(=O)Nc1nc(CN2CCOCC2)nc2sc(C)c(C)c12	10	i	31*	5	27*	35*
CN(Cc1ccn[nH]1)C(=O)C1CCC(=O)N(Cc2cccc(C(F)(F)F)c2)C1 (centres undefined)	-1	i	0	-1	·	·
CC1=C(C)C(C)=C(C#N)C(=C(C#N)C#N)N1	-2	i	-1	0	·	·
COc1cc(NC(=NS(=O)(=O)c2ccccc2)c2ccccc2)ncn1	-5	i	·	1	·	·
COc1ccc(C(=O)Cn2nnc(-c3ccccc3NC(=O)C3CCCCC3)n2)cc1	7	i	30*	8	43*	54*
CC(=O)c1sc(N/N=C\c2ccc(Br)cc2)nc1C	17	·	71*	38*	82*	88*
Cc1oc(C)c2c(=O)ccc3c(c12)OC(N)=C(C#N)C3c1ccccc1 (centres undefined)	10	·	4	5	·	·
Clc1ccc(C2=Nn3c(nnc3-c3cccnc3)SC2)s1	0	i	4	1	·	·
C=CCn1ccc(=NC=C(C#N)C#N)c2ccccc21	-1	i	31*	13	45*	57*
COC(=O)CSCc1nc2ccccc2[nH]c1=O	7	i	64*	24	61*	72*
COc1ccc(/C=C/C(=O)NCCCc2ccccc2)cc1	-10	i	1	-1	·	·
CCc1nc2c(OCc3ccc(C(F)(F)F)cc3)cccn2c1N(C)C(=O)C1CC1	-2	i	·	-1	·	·
Cn1nccc1C(=O)N/N=C/c1c(O)ccc2ccccc12	6	i	37*	26	44*	49*
COc1ccc(CN(C)CC(=O)NCC(=O)Nc2c(C)cccc2C)cc1	-5	i	·	-4	·	·
CC(=O)Nc1cncc(-c2cnn(CC(C)C)c2)n1	-5	i	·	-1	·	·
Oc1c(C=Nc2ccccc2)sc2ccccc12	16	·	100*	37*	127*	130*
O=C(CN1C(=O)NC2(CCCCCCC2)C1=O)NCc1ccccc1	5	i	·	0	·	·
